Activity calls are given as the source filed them. The calls are words filed in the database; no cut-off is given here.
Tests used:
[1] = tested on: Plasmodium berghei (ANKA); assay: Antiplasmodial activity as survival against Plasmodium berghei ANKA infection in NMRI mice (Mus musculus) at 10 mg/kg intraperitoneal dose for 4 days
[2] = tested on: Plasmodium berghei (ANKA); assay: Antiplasmodial activity as survival against Plasmodium berghei ANKA infection in NMRI mice (Mus musculus) assessed at 5 mg/kg intraperitoneal dose for 4 days
[3] = tested on: Plasmodium berghei (ANKA); assay: Antiplasmodial activity against parasitemia in Plasmodium berghei ANKA infected NMRI mice (Mus musculus) at 5 mg/kg intraperitoneal dose after 4 days
Ferriprotoporphyrin IX [4] = assay: Inhibition of ferriprotoporphyrin 9 biomineralization; assay type: functional
In short: (§1)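 β-Hematin formation: hemin chloride (0.5 mg/mL in DMSO) with 0.5 M sodium acetate pH 4.4 and drug dilutions, 37 °C for 18–24 h. Pellet washed with DMSO, dissolved in 0.1 N NaOH, A405 read. Percent inhibition relative to solvent control. IC₅₀ derived, or percent inhibition at 1 mg/mL (highest concentration) given when no IC₅₀.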

[5] = tested on: Plasmodium berghei (ANKA); assay: Antiplasmodial activity against parasitemia in Plasmodium berghei ANKA infected NMRI mice (Mus musculus) at 10 mg/kg intraperitoneal dose after 4 days
[6] = Selectivity index, ratio of IC50 for rat L6 cells to IC50 for Trypanosoma brucei rhodesiense STIB900; assay type: functional
In short: (§2)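 Ratio of the IC₅₀ on L-6 rat skeletal myoblasts to the parasite IC₅₀. Cytotoxicity measured in RPMI 1640 with L-glutamine and 10% FBS, serial dilutions 90 to 0.123 µg/mL, duplicate. After 72 h, Alamar blue (resazurin) added for 2 h. Fluorescence read at ex 536 / em 588 nm.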

[7] = Selectivity index, ratio of IC50 for rat L6 cells to IC50 for Plasmodium falciparum K1; assay type: functional
In short: as §2

Plasmodium falciparum = assay: Antiplasmodial activity against Plasmodium falciparum K1 in [3H]hypoxanthine incorporation assay; assay type: functional, organism-based; conditions: K1, 72 h
In short: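 K1 erythrocytic stages in RPMI 1640 without hypoxanthine with AlbuMax, human A⁺ red cells at 2.5% hematocrit, 0.3% parasitemia. Compounds taken from 10 mg/mL DMSO stock, tested as serial doubling dilutions at 37 °C in 4% CO₂/3% O₂/93% N₂. After 48 h, ³H-hypoxanthine (0.5 µCi) added for 24 h more; incorporation by scintillation counting. IC₅₀ from sigmoidal curves.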

[8] = Binding affinity for DNA assessed as thermal melting temperature
In short: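 Thermal melting of poly(dA)·poly(dT): DNA at 40 µM base with compound at 12 µM (ratio 0.3) in MES 0.01 M / EDTA 0.001 M buffer, pH 6.25. A260 followed from 20 to 95 °C at 0.5 °C/min. Value is ΔTm.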

Plasmodium berghei [9] = assay: Antiplasmodial activity as survival against Plasmodium berghei ANKA infection in NMRI mice (Mus musculus) at 50 mg/kg intraperitoneal dose for 4 days
Plasmodium berghei [10] = assay: Antiplasmodial activity against Plasmodium berghei ANKA infected NMRI mice (Mus musculus) as reduced parasitemia at 50 mg/kg intraperitoneal dose after 4 days; parameters: scale not given: the % may be the effect or the level left
[11] = tested on: Trypanosoma brucei rhodesiense; assay: Antitrypanosomal activity against Trypanosoma brucei rhodesiense STIB900; assay type: functional, organism-based
In short: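 Bloodstream forms (10⁴ per well) in MEM with 15% heat-inactivated horse serum, 25 mM HEPES, 2-mercaptoethanol, hypoxanthine. 3-fold serial dilutions from 90 to 0.123 µg/mL, in duplicate. Incubation 72 h at 37 °C, 5% CO₂. Resazurin then added for 2–4 h more. Fluorescence read at ex 536 / em 588 nm.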

L6 = assay: Cytotoxicity against rat L6 cells; assay type: cell-based
Ferriprotoporphyrin IX [12] = assay: Inhibition of ferriprotoporphyrin 9 biomineralization at 1 mg/ml; assay type: functional
In short: as §1

[13] = tested on: Trypanosoma brucei rhodesiense; assay: Antitrypanosomal activity against Trypanosoma brucei rhodesiense STIB900 infected NMRI mouse assessed as number of cured animals at 20 mg/kg, ip after 4 days; assay type: functional, organism-based; parameters: dose 20 mg/kg
In short: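 Mice infected ip with 2 × 10⁴ STIB900 bloodstream forms. Groups of four treated ip on days 3–6, with an untreated control group. Parasitemia checked every second day to day 14, then twice weekly to day 60. Mice surviving and aparasitemic at 60 days counted as cured.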

[14] = tested on: Trypanosoma brucei rhodesiense; assay: Antitrypanosomal activity against Trypanosoma brucei rhodesiense STIB900 infected NMRI mouse assessed as survival of animals administered at 20 mg/kg, ip after 4 days; assay type: functional; conditions: route intraperitoneal
In short: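 Mice infected ip with 2 × 10⁴ bloodstream forms of T. b. rhodesiense STIB900. Groups of four treated ip on days 3–6, untreated control group. Parasitemia checked every second day to day 14, then twice weekly to day 60. Deaths recorded for mean survival time. Surviving aparasitemic mice at 60 days counted as cured.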

Mus musculus = assay: Toxicity in Plasmodium berghei ANKA infected NMRI mice (Mus musculus) at 50 mg/kg, intraperitoneally for 4 days; assay type: organism-based; parameters: dose 50 mg/kg, route intraperitoneal; conditions: in vivo, ip, 96 h
In short: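 Toxicity recorded in the P. berghei ANKA model. Female NMRI mice (20–22 g), three per group, infected iv with 2 × 10⁷ parasitized erythrocytes. Compound in DMSO diluted 10-fold in water, dosed ip at 4, 24, 48 and 72 h post-infection. Survival followed up to 30 days after infection.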

[15] = tested on: Plasmodium berghei (ANKA); assay: Antiplasmodial activity as survival against Plasmodium berghei ANKA infection in NMRI mice (Mus musculus) at 20 mg/kg intraperitoneal dose for 4 days
[16] = tested on: Plasmodium berghei (ANKA); assay: Antiplasmodial activity against parasitemia in Plasmodium berghei ANKA infected NMRI mice (Mus musculus) at 20 mg/kg intraperitoneal dose after 4 days

SMILES | Survival [1] | Survival [2] | Activity [3] | IC50 (Ferriprotoporphyrin IX [4]) | Activity [5] | Ratio IC50 [6] | Ratio IC50 [7] | IC50 (Plasmodium falciparum) | ΔTm [8] | Survival (Plasmodium berghei [9]) | Activity (Plasmodium berghei [10]) | IC50 [11] | IC50 (L6) | inhibition (Ferriprotoporphyrin IX [12]) | Activity [13] | Survival [14] | Activity (Mus musculus) | Survival [15] | Activity [16]
CCN(CC)CCCC(C)Nc1ccnc2cc(Cl)ccc12 (centres undefined) [CHLOROQUINE] | 20 days | 9 days | 99.6% | 17.9 µM | 99.6% | – | – | – | – | – | – | – | – | – | – | – | – | – | –
c1cc(Sc2ccc(NC3=NCCN3)cc2)ccc1NC1=NCCN1 | – | – | – | 952 µM | – | 60 | 932 | 0.025 µM | 24.1 °C | 11.3 days | 97.5% | 0.386 µM | 23.3 µM | – | – | – | – | – | –
Cl.Cl.N=C(N)Nc1ccc(NC(=O)c2ccc(NC(=N)N)cc2)cc1 | – | – | – | – | – | 319 | 209 | 0.055 µM | 40.1 °C | – | – | 0.036 µM | 11.5 µM | 0% | Active | >60 days | – | – | –
N=C(N)Nc1ccc(CCc2ccc(NC(=N)N)cc2)cc1 | – | – | – | – | – | 24 | 57 | 0.019 µM | 26.1 °C | – | – | 0.045 µM | 1.09 µM | 0% | – | – | Toxic | – | –
c1cc(NC2=NCCN2)ccc1Cc1ccc(NC2=NCCN2)cc1 | – | – | – | – | – | 71 | 4051 | 0.0157 µM | 18.8 °C | – | – | 0.897 µM | 63.6 µM | – | – | – | – | 6.7 days | 8.9%
CCOC(CNC(=N)Nc1ccc(Nc2ccc(NC(=N)NCC(OCC)OCC)cc2)cc1)OCC | – | – | – | 162 µM | – | >767 | >1548 | 0.113 µM | 13.6 °C | – | – | 0.228 µM | > 175 µM | – | – | – | – | – | –
N=C(N)Nc1ccc(N2CCN(c3ccc(NC(=N)N)cc3)CC2)cc1 | – | – | – | – | – | 172 | 3053 | 0.0152 µM | 27.8 °C | – | – | 0.27 µM | 46.4 µM | 0% | – | – | – | 7 days | 42.48%
Cl.N=C(N)Nc1ccc(NC(=O)Nc2ccc(NC(=N)N)cc2)cc1 | – | – | – | – | – | >1256 | >2547 | 0.096 µM | 24.1 °C | – | – | 0.187 µM | > 235 µM | 0% | – | – | Toxic | – | –
CCCCC[P+](CCCCC)(CCCCC)Cc1ccc(C(=O)c2ccc(C[P+](CCCCC)(CCCCC)CCCCC)cc2)cc1.[Br-].[Br-] | – | – | – | 219 µM | – | 29 | 223 | 0.053 µM | 1.2 °C | – | – | 0.414 µM | 11.8 µM | – | – | – | – | – | –
Cl.Cl.O=C(Nc1ccc(NC2=NCCN2)cc1)c1ccc(NC2=NCCN2)cc1 | – | – | – | 705 µM | – | 7720 | 6893 | 0.028 µM | 47.1 °C | – | – | 0.025 µM | 193 µM | – | Active | >60 days | – | – | –

— ChEMBL document CHEMBL1141653, “New bis(2-aminoimidazoline) and bisguanidine DNA minor groove binders with potent in vivo antitrypanosomal and antiplasmodial activity” (J Med Chem, 2008)
